Cytotoxicity data for 95 compounds are collected here from ChEMBL document CHEMBL4513216, “Probing the Open Global Health Chemical Diversity Library for Multistage-Active Starting Points for Next-Generation Antimalarials” (ACS Infect Dis, 2020).

The nature of this data set: Toxicity liver stage against HepG2, at 10uM. The data set is classed as cell-based. Set-up: test concentration 10 uM, cell line HepG2-A16-CD81EGFP. The settings on record: human, HepG2-A16-CD81EGFP cells; read-out: INHIBITION
The method in brief: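 Uninfected HepG2-A16-CD81EGFP cells, 3 × 10^3 per well, 1536-well, plated on prespotted compound at 10 μM final, parasite-free screening media added to match infected plates; puromycin 10 μM positive, DMSO 0.5% negative; run in parallel with 48 h PbLuc assay at 37 °C, 5% CO2; viability by CellTiter-Glo luminescence, normalized to controls.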
Turning to `CC(C)[C@H](NC(=O)N1CCC(Cc2ccccc2)CC1)C(=O)O`, the cytotoxicity at 10 µM is -7.44%.

Regarding `CCNC(=O)N1CC[C@H]2CC(=O)N(CC(N)=O)CC[C@H]2C1`, the cytotoxicity at 10 µM turned out to be 10%.

In the case of `O=C(NC[C@H]1OC[C@@H](NC2CCC(F)(F)CC2)[C@@H]1O)N1CCOCC1`, the cytotoxicity at 10 µM was -0.0603%.

On to `CNC(=O)[C@@H]1[C@@H](c2ccccc2)CN2CCN(Cc3cc(C)no3)C[C@H]12`, for which the cytotoxicity at 10 µM was determined as 5.94%.

Regarding `CCNCCC(Cc1ccccc1)c1ccco1` (stereo not given), the cytotoxicity at 10 µM was determined as 5.31%.

Consider `Cc1cc(C)n2c(CCCNS(=O)(=O)c3cccs3)nnc2n1`, for which the cytotoxicity at 10 µM turned out to be 1.57%.

As for `COCC(=O)NCc1nn(CCN2CCCC2)c(=O)c2ccccc12`, the cytotoxicity at 10 µM was -18.9%.

`Cc1nnc(C2CCN(C(=O)c3cnc4ccccc4n3)CC2)s1`: the cytotoxicity at 10 µM turned out to be 7.1%.

With `O=C(NC[C@H]1OC[C@@H]2CCN(c3ncccn3)C[C@@H]21)c1ccnnc1`, the cytotoxicity at 10 µM was found to be 7.37%.

On to `Cc1noc(C2CCC3(CCN(C(=O)c4ccncn4)CC3)O2)n1` (stereo not given), for which the cytotoxicity at 10 µM turned out to be 5.76%.

For `CCOCC1CN(C(=O)c2cccc(C)n2)Cc2cnn(C)c21` (stereo not given), the cytotoxicity at 10 µM is 2.98%.

For `CCOCC1CN(Cc2cc(C)on2)Cc2cn(C)nc21` (stereo not given), the cytotoxicity at 10 µM was 13.6%.

Turning to `O=C(NCCn1ccc(-c2ccccn2)n1)c1ccncc1`, the cytotoxicity at 10 µM is -20.7%.

`CS(=O)(=O)NC[C@]12COC[C@H]1CN(C(=O)c1ccccc1)C2`: the cytotoxicity at 10 µM amounted to 1.44%.

Consider `Cc1nn(C)c(C)c1CNC(=O)c1cc(NC(=O)C2CC2)n(C)n1`, for which the cytotoxicity at 10 µM was determined as 5.31%.

As for `CCOCc1cccc(S(=O)(=O)Nc2ncc(C)s2)c1`, the cytotoxicity at 10 µM came out at 6.38%.

Turning to `CCCNC(=O)C(C)n1nc(-c2ccc(C)o2)cc(N)c1=O` (stereo not given), the cytotoxicity at 10 µM was -1.15%.

For the compound `CCC1c2cccn2CCN1S(=O)(=O)N1CCOCC1` (stereo not given), the cytotoxicity at 10 µM came to 7.25%.

Regarding `CSc1nnc(CNC(=O)Nc2ccccc2F)n1C`, the cytotoxicity at 10 µM amounted to 4.09%.

As to `O=C(NCC1CCCO1)c1cc(-c2cccnc2)c2cnccc2n1` (stereo not given), the cytotoxicity at 10 µM was 15.2%.

With `NC(=O)c1ccc(C2CN(Cc3ccc(F)cc3)CCO2)nc1` (stereo not given), the cytotoxicity at 10 µM was determined as 18.6%.

Regarding `CC[C@H](Cn1ncc2ccccc2c1=O)NC(=O)c1ccccn1`, the cytotoxicity at 10 µM is -4.27%.

Turning to `O=C(C1CC1)N1C[C@H]2CCCN(S(=O)(=O)c3ccc(Cl)s3)[C@H]2C1`, the cytotoxicity at 10 µM stood at 8.26%.

Turning to `CCCN1C[C@H](NC(=O)c2cccs2)[C@@H](c2ccc(OC)cc2)C1`, the cytotoxicity at 10 µM was -9.96%.

For `O=C(c1cccnc1)N1CCOC(c2ccc(-c3cncnc3)cn2)C1` (stereo not given), the cytotoxicity at 10 µM is -16%.

As to `Cc1nc(NC2CCCC2)cc(C2CCN2C(=O)c2ccccc2)n1` (stereo not given), the cytotoxicity at 10 µM was -6.31%.

In the case of `Cc1ccc(S(=O)(=O)NC(CO)CC(C)C)cc1N(C)C` (stereo not given), the cytotoxicity at 10 µM is -0.996%.

For `CC(=O)c1cccc(OCC(=O)N(CC(C)C)C2CCN(C)CC2)c1`, the cytotoxicity at 10 µM is -17.6%.

For the compound `CN(C)C(=O)CCC[S+]([O-])Cc1ccc(F)c(F)c1` (stereo not given), the cytotoxicity at 10 µM came to 12.2%.

Turning to `CC(C)(NS(C)(=O)=O)C(=O)NCCc1csc2ccccc12`, the cytotoxicity at 10 µM came to 0.694%.

For `CC(C)CC(=O)N1Cc2ccccc2CC1C(=O)Nc1nccs1` (stereo not given), the cytotoxicity at 10 µM was -135%.

Consider `Cn1c(CN2CCCC(N3CCNC3=O)C2)cc(=O)n(C)c1=O` (stereo not given), for which the cytotoxicity at 10 µM was -5.6%.

Consider `CC(NCCc1nccn1Cc1ccccc1)c1cccs1` (stereo not given), for which the cytotoxicity at 10 µM amounted to 3.68%.

Take `CCCC(C#N)NC(=O)CCCOc1cccc(F)c1` (stereo not given): the cytotoxicity at 10 µM was -44.1%.

For `C1CCC(CNC2CCCN(Cc3noc(C4CC4)n3)C2)CC1` (stereo not given), the cytotoxicity at 10 µM was -4.15%.

Regarding `CCOc1cc(CN(C)CCCO)ccc1OC(F)F`, the cytotoxicity at 10 µM was -14.1%.

In the case of `CCn1cnnc1C1CCN(C(=O)c2ccnc(N(C)C)c2)CC1`, the cytotoxicity at 10 µM worked out at 8.2%.

`O=C(CC1CN(Cc2ccccc2)CCO1)Nc1ccsc1` (stereo not given): the cytotoxicity at 10 µM was -16.4%.

For the compound `CC(C)NC(=O)CCNC(=O)c1cc(F)ccc1NS(C)(=O)=O`, the cytotoxicity at 10 µM was -4.24%.

With `CCN(C(=O)NCCc1ccccc1Cl)C(C)CS(C)(=O)=O` (stereo not given), the cytotoxicity at 10 µM turned out to be 8.83%.

For `COc1cc(F)c(S(=O)(=O)N2c3ncccc3NC(=O)C2C)cc1OC` (stereo not given), the cytotoxicity at 10 µM is -1.92%.

Regarding `Cc1cccc(OCC(=O)N(Cc2ccncc2)C2CC2)c1`, the cytotoxicity at 10 µM was -40.4%.

In the case of `NC(=O)NC(CC(=O)NCCc1cccc(F)c1)c1cccs1` (stereo not given), the cytotoxicity at 10 µM came out at 1.55%.

For the compound `COCc1cccc(NC(C)C(=O)N(C)Cc2ccccc2)c1` (stereo not given), the cytotoxicity at 10 µM is -0.42%.

Take `O=C(Cc1ccccc1)N1CCC2(CC1)CC(Nc1cnccn1)CO2` (stereo not given): the cytotoxicity at 10 µM turned out to be 5.1%.

With `CS(=O)(=O)N1C[C@@H]2CCN(C(=O)c3cscn3)[C@@H]2C1`, the cytotoxicity at 10 µM stood at 9.79%.

On to `O=C(NCC1Cn2nnc(-c3ccncc3)c2CO1)c1ccc[nH]1` (stereo not given), for which the cytotoxicity at 10 µM came out at 1.6%.

`O=C(c1ccnnc1)N1C[C@@H](OCC2CCOCC2)[C@H]2OCCC[C@H]21`: the cytotoxicity at 10 µM is -4.66%.

Take `CC(C)[C@@H]1CN(C(=O)NCc2ccco2)C[C@H]1N(C)C`: the cytotoxicity at 10 µM came out at 12.7%.

In the case of `CCC[C@H]1CN(C2CCOCC2)C[C@@H]1NC(=O)CCCn1ccnc1`, the cytotoxicity at 10 µM stood at 8.06%.

With `COc1ccc(C(=O)N2C[C@@H](O)[C@H](NCc3ncccc3C)C2)cc1`, the cytotoxicity at 10 µM was found to be 0.225%.

Turning to `O=C(NCC1CCCCO1)c1cc(Cn2cnc3ccccc32)[nH]n1` (stereo not given), the cytotoxicity at 10 µM is -11.3%.

In the case of `CC(C)S(=O)(=O)N1CCCC(c2nnc(Cn3ccnc3)n2C)C1` (stereo not given), the cytotoxicity at 10 µM is -2.83%.

Regarding `COc1ccccc1OC1CN(C(=O)C(c2ccccc2F)N(C)C)C1` (stereo not given), the cytotoxicity at 10 µM was 3.91%.

Regarding `CCc1cc(C(=O)NCC2CCN(Cc3cccc(C#N)c3)C2)on1` (stereo not given), the cytotoxicity at 10 µM turned out to be 4.98%.

On to `CCC(Nc1ncccn1)c1cccnc1` (stereo not given), for which the cytotoxicity at 10 µM turned out to be 5.84%.

In the case of `O=C(CCc1nc(Cl)n[nH]1)N1C[C@H](CO)C[C@H](CN2CCCC2)C1`, the cytotoxicity at 10 µM is 0.77%.

For `COc1cccc([C@H]2CN(C(=O)c3noc4c3CCCC4)C[C@@H]2N)c1`, the cytotoxicity at 10 µM was found to be 2.57%.

In the case of `Cc1cc(C)n(C2CN(C(=O)Cn3c(=O)c(C)nc4ccccc43)C2)n1`, the cytotoxicity at 10 µM was -7.59%.

Regarding `COCCC1(C(=O)O)CCCN(CCc2ccccc2)C1` (stereo not given), the cytotoxicity at 10 µM stood at 10.6%.

Regarding `CCn1cnc(NC(=O)N2CCC(c3ccc(F)cc3)C2)n1` (stereo not given), the cytotoxicity at 10 µM was 4.17%.

Consider `Cc1nc(CNc2nc(-c3ccco3)nc3c2CCNCC3)n[nH]1`, for which the cytotoxicity at 10 µM is -9.08%.

On to `CCC(C)N(Cc1cccnc1)Cc1ccccc1Cn1cccn1` (stereo not given), for which the cytotoxicity at 10 µM is -43%.

In the case of `Cc1ccc(C(C(=O)NCc2cc(C)[nH]n2)N(C)C)cc1` (stereo not given), the cytotoxicity at 10 µM is -0.671%.

For `CCCNS(=O)(=O)c1ccc(C(=O)NC(CC)c2cnn(C)c2)cc1` (stereo not given), the cytotoxicity at 10 µM was 6.1%.

With `CCc1cc(N[C@H]2CCC[C@H]2O)n2nccc2n1`, the cytotoxicity at 10 µM was -4%.

In the case of `Cn1cc2ncn(CCNc3cccnc3)c(=O)c2n1`, the cytotoxicity at 10 µM turned out to be 2.52%.

Regarding `O=C(c1ccc(N2CCOCC2)nc1)N1CCCC(n2cccn2)C1` (stereo not given), the cytotoxicity at 10 µM is -11.2%.

`CC(C)CS(=O)(=O)CC(=O)NC(C)c1nnc2n1CCC2` (stereo not given): the cytotoxicity at 10 µM was -19.1%.

As to `CC(C)(C)c1ncc(CNCC2CCCN2c2cccnn2)s1` (stereo not given), the cytotoxicity at 10 µM is -3.33%.

As for `OCC1CCCN1c1cc(NCc2cccs2)ncn1` (stereo not given), the cytotoxicity at 10 µM was -5.62%.

For the compound `Cn1ccc(CN2CCC(CN3CCOCC3)CC2)cc1=O`, the cytotoxicity at 10 µM was -11%.

On to `CC(Cn1cccn1)NC(=O)NCc1cccnc1` (stereo not given), for which the cytotoxicity at 10 µM is -0.088%.

On to `Cc1nc(CN2CCCC(N(C)CC(=O)Nc3cccnc3)C2)no1` (stereo not given), for which the cytotoxicity at 10 µM is -7.88%.

As for `CC(C)(O)CN1CCN(C(=O)c2cccc3[nH]ncc23)CC1`, the cytotoxicity at 10 µM worked out at 3.28%.

As for `CC(C(=O)Nc1ccc(N2CCCC2)nc1)n1ccnc1` (stereo not given), the cytotoxicity at 10 µM was -8.53%.

Take `Cc1ccc(CNC(C)c2ccc3[nH]c(=O)[nH]c3c2)s1` (stereo not given): the cytotoxicity at 10 µM was -10.7%.

As to `c1cnc(Nc2cncc(C3CCCN3)n2)cn1` (stereo not given), the cytotoxicity at 10 µM was -8.69%.

As to `Cc1cccc(CN2CCCCC2c2n[nH]cc2-c2cc(C)no2)c1` (stereo not given), the cytotoxicity at 10 µM was found to be 6.5%.

Regarding `Cc1cc(C[C@@H]2COC[C@H]2NCc2ccc(C(F)(F)F)cc2)on1`, the cytotoxicity at 10 µM was -18.7%.

For `CN1CCN(C[C@H]2OC[C@@H]3CCN(C(=O)c4cnccn4)C[C@@H]32)CC1`, the cytotoxicity at 10 µM was 12%.

With `Fc1cnc(N2CC[C@@H]3O[C@@H](COCc4cccnc4)CC[C@@H]32)nc1`, the cytotoxicity at 10 µM came out at 10.1%.

Consider `COc1c(CNCc2nnc3n2CCCCC3)c(C)nn1C`, for which the cytotoxicity at 10 µM stood at 9.03%.

Consider `CCc1ccc(CN2CCc3c(nnn3C)C2COC)cc1` (stereo not given), for which the cytotoxicity at 10 µM was determined as 7.28%.

As to `O=C(NCC1CC1)C1CN(c2ncccn2)Cc2ccnn2C1` (stereo not given), the cytotoxicity at 10 µM was 0.705%.

Regarding `CNC(=O)c1cc(C2CCCN2)n[nH]1` (stereo not given), the cytotoxicity at 10 µM was -11.9%.

On to `CCc1nccn1-c1cccc(C2CCCN2)n1` (stereo not given), for which the cytotoxicity at 10 µM was -5.77%.

`c1ccc(CN2CC[C@]3(C[C@@H](Oc4ccccn4)CO3)C2)nc1`: the cytotoxicity at 10 µM was -1.88%.

Consider `Cn1cc(CN2C[C@H]3CCC[C@@H](CNc4ncccn4)[C@H]3C2)cn1`, for which the cytotoxicity at 10 µM is -2.57%.

For `O=C(Cc1ccsc1)N1C[C@@H]2OCCN(CC3CC3)[C@@H]2C1`, the cytotoxicity at 10 µM is 10.1%.

As for `O=C1CC(c2ccccc2)C2(CCN(CC3CC3)CC2)N1` (stereo not given), the cytotoxicity at 10 µM is -6.47%.

Turning to `O=c1c2sccc2nc2n1CCN(Cc1ccc(F)c(F)c1)CC2`, the cytotoxicity at 10 µM was -26%.

For the compound `CC(C)CN1C[C@@H]2C[C@H](C(=O)NC3CCC3)[C@H](C1)O2`, the cytotoxicity at 10 µM worked out at 2.37%.

As for `CC(C)CN1C[C@@H]2C[C@H](C(=O)N3CCCC3)[C@H](C1)O2`, the cytotoxicity at 10 µM amounted to 3.17%.

Turning to `O=S(=O)(c1cccnc1)N1C[C@H]2CC[C@@H](C1)N(Cc1ccccn1)C2`, the cytotoxicity at 10 µM was -0.807%.
